Experiment [1] relates to Rattus norvegicus. The experiment can be described thus: Delta BP refers to oral hypotensive activity of compound which is evaluated at 4 hr and 24 hr in restrained, normotensive conscious rats at a dose of 50 mg/kg; -4/-10. It is filed as functional. The gist of the method:
(§1)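 Female Sprague-Dawley rats, normotensive, restrained in a towel. Blood pressure was read directly via chronic indwelling aortic cannulas exteriorized at the nape, before and 4 and 24 h after an oral dose suspended in carboxymethylcellulose (10 mL/kg). Values from two animals were averaged at each time; a mean change of at least 5 mmHg was taken as significant (p < 0.05).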

Experiment [2] relates to Rattus norvegicus. Description: Delta BP refers to oral hypotensive activity of compound which is evaluated at 4 hr and 24 hr in restrained, normotensive conscious rats at a dose of 50 mg/kg. It is filed as functional, organism-based. Details: dose 50 mg/kg. The essentials: as §1
Experiment [3] concerns Rattus norvegicus. Description: Delta BP refers to oral hypotensive activity of compound which is evaluated at 4 hr and 24 hr in restrained, normotensive conscious rats at a dose of 50 mg/kg; -19/-21. The experiment is classed as functional. The essentials:
as §1

In experiment [4] the test system is Rattus norvegicus. Description: Delta BP refers to oral hypotensive activity of compound which is evaluated at 4 hr and 24 hr in restrained, normotensive conscious rats at a dose of 50 mg/kg; -15/3. It is filed as functional. The essentials:
as §1

Experiment [5] deals with Rattus norvegicus. The experiment can be described thus: Delta BP refers to oral hypotensive activity of compound which is evaluated at 4 hr and 24 hr in restrained, normotensive conscious rats at a dose of 50 mg/kg; -17/-16. It is filed as functional. The gist of the method: as §1
Experiment [6] relates to Rattus norvegicus. Description: Delta BP refers to oral hypotensive activity of compound which is evaluated at 4 hr and 24 hr in restrained, normotensive conscious rats at a dose of 50 mg/kg; -10/-3. The experiment is classed as functional. The gist of the method:
as §1

The test system of experiment [7] is Rattus norvegicus. The experiment can be described thus: Delta BP refers to oral hypotensive activity of compound which is evaluated at 4 hr and 24 hr in restrained, normotensive conscious rats at a dose of 50 mg/kg; -13/-19. It is filed as functional. The essentials: as §1
Experiment [8] concerns Rattus norvegicus. Description: Delta BP refers to oral hypotensive activity of compound which is evaluated at 4 hr and 24 hr in restrained, normotensive conscious rats at a dose of 50 mg/kg; 2/2. It is filed as functional. The gist of the method: as §1
For experiment [9], the system named is Rattus norvegicus. The experiment can be described thus: Delta BP refers to oral hypotensive activity of compound which is evaluated at 4 hr and 24 hr in restrained, normotensive conscious rats at a dose of 50 mg/kg; -4/-2. It is filed as functional. The essentials:
as §1

For experiment [10], the system named is Rattus norvegicus. Description: Delta BP refers to oral hypotensive activity of compound which is evaluated at 4 hr and 24 hr in restrained, normotensive conscious rats at a dose of 50 mg/kg; -8/-1. The experiment is classed as functional. The gist of the method:
as §1

In experiment [11] the test system is Rattus norvegicus. Description: Delta BP refers to oral hypotensive activity of compound which is evaluated at 4 hr and 24 hr in restrained, normotensive conscious rats at a dose of 50 mg/kg; -16/3. The experiment is classed as functional. Conditions: dose 15 mg/kg, in the assay text read “dose of 15 mg/kg” for “dose of 50 mg/kg”. The gist of the method: as §1

Experiment [12] deals with Rattus norvegicus. Description: Delta BP refers to oral hypotensive activity of compound which is evaluated at 4 hr and 24 hr in restrained, normotensive conscious rats at a dose of 50 mg/kg; -22/-25. The experiment is classed as functional. The gist of the method:
as §1

In experiment [13] the test system is Rattus norvegicus. The experiment can be described thus: Delta BP refers to oral hypotensive activity of compound which is evaluated at 4 hr and 24 hr in restrained, normotensive conscious rats at a dose of 50 mg/kg; -8/-10. The experiment is classed as functional. The essentials: as §1
In experiment [14] the test system is Rattus norvegicus. Description: Delta BP refers to oral hypotensive activity of compound which is evaluated at 4 hr and 24 hr in restrained, normotensive conscious rats at a dose of 50 mg/kg; 3/2. The experiment is classed as functional. The gist of the method:
as §1

The test system of experiment [15] is Rattus norvegicus. Description: Delta BP refers to oral hypotensive activity of compound which is evaluated at 4 hr and 24 hr in restrained, normotensive conscious rats at a dose of 50 mg/kg; -13/-2. The experiment is classed as functional. The essentials: as §1

The structures appear in SMILES notation. The source made the active and inactive calls. The rule behind the calls is not given here.

Consider 26 compounds from ChEMBL document CHEMBL1122179, “1-(alkylamino)isochromans: hypotensives with peripheral and central activities” (J Med Chem, 1982).

`COc1cc2c(cc1OC)C(C)(C)COC2CCN1CCN(c2cccc(Cl)c2)CC1` (stereo not drawn) displayed a Delta blood pressure in [1] of -4 mmHg.

Take `COc1cc2c(cc1OC)C(C)(C)COC2CCN1CCN(c2ccccc2Cl)CC1` (stereo not drawn): in experiment [2], the Delta blood pressure result was “inactive”. In experiment [3], `COc1cc2c(cc1OC)C(CCN1CCN(c3ccc(Cl)cc3)CC1)OCC2` (stereo not drawn) displayed a Delta blood pressure of -19 mmHg.

With `COc1cc2c(cc1OC)C(CCN1CCN(c3ccccc3OC)CC1)OC(C)(C)C2` (stereo not drawn), the Delta blood pressure is listed as -15 mmHg in [4] and -17 mmHg in experiment [5]. Compound `COc1cc2c(cc1OC)C(C)(CCCN1CCN(c3ccc(F)cc3)CC1)OCC2` (stereo not drawn) yielded a Delta blood pressure in experiment [6] of -10 mmHg. As to `COc1cc2c(cc1OC)C(CN1CCN(c3ccc(Cl)cc3)CC1)OCC2` (stereo not drawn), the Delta blood pressure in experiment [7] was -13 mmHg.

Compound `COc1cc2c(cc1OC)C(CCCN1CCN(c3ccccn3)CC1)(c1ccc(F)cc1)OCC2` (stereo not drawn) gave a Delta blood pressure in [3] of -19 mmHg. `COc1cc2c(cc1OC)C(CN1CCN(c3cccc(C(F)(F)F)c3)CC1)OCC2` (stereo not drawn) yielded a Delta blood pressure in [8] of 2 mmHg.

Compound `COc1cc2c(cc1OC)C(C)(CCCN1CCN(c3ccccc3)CC1)OCC2` (stereo not drawn) yielded a Delta blood pressure in experiment [9] of -4 mmHg. `COc1cc2c(cc1OC)C(C)(CCN1CCN(c3ccccn3)CC1)OCC2` (stereo not drawn): the Delta blood pressure entry in experiment [2] was “inactive”. In the case of `COc1cc2c(cc1OC)C(C)(CCCN1CCN(c3ccc(Cl)cc3)CC1)OCC2` (stereo not drawn), the Delta blood pressure in [10] was -8 mmHg. For the compound `COc1cc2c(cc1OC)C(CCCN1CCN(c3cccc(C(F)(F)F)c3)CC1)(c1ccc(F)cc1)OCC2` (stereo not drawn), the Delta blood pressure result in [2] is “inactive”.

`COc1cc2c(cc1OC)C(CCN1CCN(c3ccccc3OC)CC1)OCC2` (stereo not drawn): the Delta blood pressure result in experiment [2] is “inactive”. On the same count and under the same terms, next, `COc1cc2c(cc1OC)C(CCCN1CCN(c3ccccc3OC)CC1)(c1ccc(F)cc1)OCC2` (stereo not drawn): “inactive”; `COc1cc2c(cc1OC)C(CCCN1CCN(c3ccc(Cl)cc3)CC1)(c1ccc(F)cc1)OCC2` (stereo not drawn): “inactive”.

Consider `COc1cc2c(cc1OC)C(C)(CCN1CCN(c3ccccc3C)CC1)OCC2` (stereo not drawn), for which, in experiment [2], the Delta blood pressure entry is “inactive”.

As to `COc1cc2c(cc1OC)C(CCCN1CCN(c3ccc(F)cc3)CC1)(c1ccc(F)cc1)OCC2` (stereo not drawn), the Delta blood pressure in experiment [11] is -16 mmHg; in experiment [12], -22 mmHg. For `COc1cc2c(cc1OC)C(C)(CCCN1CCN(c3cccc(C(F)(F)F)c3)CC1)OCC2` (stereo not drawn), the Delta blood pressure entry in experiment [2] was “inactive”.

Consider `COc1cc2c(cc1OC)C(C)(CCCN1CCN(c3ccccc3Cl)CC1)OCC2` (stereo not drawn), for which the Delta blood pressure entry in experiment [2] is “inactive”. Same read-out and setting: next, `COc1cc2c(cc1OC)C(CCCN1CCN(c3cccc(Cl)c3)CC1)(c1ccc(F)cc1)OCC2` (stereo not drawn): “inactive”.

Take `COc1cc2c(cc1OC)C(C)(CCN1CCN(c3ccc(Cl)cc3)CC1)OCC2` (stereo not drawn): in experiment [13], the Delta blood pressure is -8 mmHg. As for `COc1cc2c(cc1OC)C(CCN1CCN(c3ccc(Cl)cc3)CC1)OC(C)(C)C2` (stereo not drawn), in experiment [2], the Delta blood pressure entry was “inactive”.

In experiment [14], `COc1cc2c(cc1OC)C(CCN1CCN(c3ccccc3Cl)CC1)OCC2` (stereo not drawn) gave a Delta blood pressure of 3 mmHg. The compound `COc1cc2c(cc1OC)C(C)(C)COC2CCN1CCN(c2ccc(Cl)cc2)CC1` (stereo not drawn) yielded a Delta blood pressure in experiment [15] of -13 mmHg. Regarding `COc1cc2c(cc1OC)C(C)(CCCN1CCN(c3ccccc3OC)CC1)OCC2` (stereo not drawn), in [2], the Delta blood pressure entry is “inactive”. Same read-out and setting: the value for `COc1cc2c(cc1OC)C(C)(CCCN1CCN(c3cccc(Cl)c3)CC1)OCC2` (stereo not drawn) was “inactive”.
